Neddyl block: blocks human cullin neddylation; P61081+Q13564; TR-FRET cullin neddylation, biochemical; calls only at 25 µM; 0.58% of 360,000 active; AID 651699; in the data active = inhibition above about 36%
Target sequence (P61081 whole entry, looked up): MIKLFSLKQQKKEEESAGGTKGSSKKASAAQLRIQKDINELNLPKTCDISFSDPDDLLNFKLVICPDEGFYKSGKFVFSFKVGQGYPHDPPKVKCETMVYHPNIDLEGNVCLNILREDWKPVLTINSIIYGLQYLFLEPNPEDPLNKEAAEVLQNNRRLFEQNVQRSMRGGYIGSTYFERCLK
Target sequence (Q13564 whole entry, looked up): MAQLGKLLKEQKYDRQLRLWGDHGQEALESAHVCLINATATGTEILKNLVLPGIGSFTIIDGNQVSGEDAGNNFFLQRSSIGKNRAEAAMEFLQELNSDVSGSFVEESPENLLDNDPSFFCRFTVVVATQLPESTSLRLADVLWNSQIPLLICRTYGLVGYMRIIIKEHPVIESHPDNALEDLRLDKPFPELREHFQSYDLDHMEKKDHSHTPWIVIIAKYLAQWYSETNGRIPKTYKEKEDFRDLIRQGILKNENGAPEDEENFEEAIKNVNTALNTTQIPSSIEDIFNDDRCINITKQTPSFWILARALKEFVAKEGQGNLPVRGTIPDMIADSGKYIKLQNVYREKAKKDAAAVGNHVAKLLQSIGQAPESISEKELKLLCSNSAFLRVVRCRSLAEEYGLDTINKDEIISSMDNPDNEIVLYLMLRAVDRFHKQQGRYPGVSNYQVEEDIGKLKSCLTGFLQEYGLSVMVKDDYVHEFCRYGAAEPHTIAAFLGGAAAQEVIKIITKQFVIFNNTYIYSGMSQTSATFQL
DDE Tn7 FP inh: disrupts Tn7 cyclic peptide binding to fibrin D-Dimer-E complex | 0.13% of 370,000 active | AID 720508 | FP displacement of FITC-Tn7 peptide from fibrin DD(E); 0% = median of compound wells per plate | P02675 | inhibition, % at 8.3 µM;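 active = inhibition above the mean of compounds falling within the control limits plus 3 SD of them, cut at about 14% in these data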;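 note: 0% = plate median of compound wells and 100% = 10 µM Aha-Tn7 peptide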
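Assay system: Human clot-derived fibrin DD(E) complex | Buffer or medium: Tris/NaCl/CaCl2 buffer, pH 7.8 | Repeats: One replicate per compound | Benchmarks: Aha-Tn7 high control | Measure: % inhibition scaled between sample-field median and high-control FP | Schedule: 10 min plus 3 h, room temperature | Signal: Fluorescence polarization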
SKN-1 block: inhibitors of C. elegans SKN-1; AID 624304; inhibition, % at 21.8 µM; 0.49% of 360,000 active; C. elegans VP596 Pgst-4::GFP/RFP ratio, acrylamide-induced, 24 h;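 active = interference check ratio from 0.5 to 1.5 plus GFP to RFP signal ratio inhibition reaching or exceeding a fixed threshold, cut at about 30% in these data, passing the limit was not always enough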
Tn6 DDE FP: inhibitors of Tn6 peptide binding to human fibrin DD(E); Fibrin DD(E) TRITC-Tn6 fluorescence polarization displacement; inhibition, % at 8.3 µM; 0.21% of 370,000 active; AID 720509;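 active = inhibition above a per-campaign cutoff: mean of compounds within control limits plus 3 SD, cut at about 15% in these data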;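 note: 0% = median of all compound wells on the plate and 100% = blocking peptide control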
proKLK7 act: proKLK7 (human) activation, primary screen. P49862. activation, % at 7 µM. AID 652039. purified proKLK7, EDANS-DABCYL substrate fluorescence; 100% is mature enzyme control, 0% vehicle. 0.9% of 370,000 active;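 active = activation above the mean of all tested compounds plus 3 SD, computed per campaign excluding outliers beyond control limits, cut at about 13% in these data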
MT1-MMP act inh: inhibitors of human MT1-MMP activation; HT1080 RFP-PRO-GFP cells, GFP/RFP ratio fluorescence, overnight; percent of plate control window, DMSO zero; GFP/RFP ratio change, % at 20 µM; 0.061% of 360,000 active; AID 651647;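 active = GFP/RFP ratio change of at least 30% with cell ATP level not reduced by more than half and red fluorescence within 50% of control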
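Assay system: HT1080 RFP-PRO-GFP cells. Benchmarks: DMSO vehicle wells and RFP-L50D-GFP reporter cell wells. Times: overnight cell settling, then overnight compound exposure, 37 °C, 5% CO2. Compound: 20 µM single dose, 1% DMSO. Read-out basis: GFP/RFP fluorescence ratio.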
proKLK7 act conf: proKLK7 activation, confirmation; shares compounds with proKLK7 act; purified proKLK7, EDANS-DABCYL substrate fluorescence; scaled: vehicle 0, mature enzyme 100; activation, % at 7 µM; 68% of 3,200 active; AID 686949;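 active = activation, as change over the incubation, above the mean of all tested compounds plus 3 SD, cut at about 13% in these data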
EDANS-DABCYL int: fluorescence interference counter-screen for KLK7 activators; shares compounds with proKLK7 act; EDANS-DABCYL substrate fluorescence interference, no enzyme, 4 h; solvent 0%, active enzyme control 100%; activation, % at 7 µM; 80% of 3,200 active; AID 686952;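 active = activation above the all-compound mean plus 3 SD, ignoring values outside control-based bounds, cut at about 4.8% in these data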;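 note: value is the 4 h activation minus the activation read at time zero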
Numbers without * were called inactive; i = inactive; · = no result given; + = active, no number. Hits are enriched below; roughly 2.2% of the tested compounds scored in any of these assays.

SMILES | Neddyl block | DDE Tn7 FP inh | SKN-1 block | Tn6 DDE FP | proKLK7 act | MT1-MMP act inh | proKLK7 act conf | EDANS-DABCYL int
O=S(=O)(Nc1ccc(-c2cn3cccnc3n2)cc1)c1ccccc1 | · | 3.8 | 3.1 | -1.4 | 64.8* | 6.9 | 22.2* | 22.4*
Cn1c(C(=O)O)cc2c(=O)n3ccccc3nc21 | · | -5.5 | -2.1 | -9.5 | 58.3* | -2.9 | 70.5* | 78.6*
O=C1c2ccccc2NC(c2ccco2)N1NS(=O)(=O)c1ccccc1 (stereo not drawn) | · | -5.4 | 5.6 | 7.2 | 14.2* | 3.9 | 2.6 | 4.8*
O=S(=O)(Nc1cccc(-c2cn3cccnc3n2)c1)c1ccccc1 | · | 1.9 | 1.5 | -8.7 | 70.0* | 4.6 | 14.9* | 17.7*
CC1CCCC(C)N1NC(=O)c1ccc(Cl)c(S(N)(=O)=O)c1 (stereo not drawn) | i | 1.0 | 10.2 | 7.8 | 0.1 | 0.3 | · | ·
O=C(COC(=O)CCc1nc2ccccc2n1-c1ccccc1)Nc1cccc(Cl)c1 | i | 4.9 | 6.8 | 7.6 | 0.9 | -7.7 | · | ·
COc1cccc(/C=C/C(=O)c2cccc([N+](=O)[O-])c2)c1 | i | 3.4 | 1.9 | 2.7 | -0.6 | 0.9 | · | ·
COc1cc2cncc(Cc3ccccc3)c2cc1O | · | 5.0 | 2.7 | 12.6 | 21.9* | 1.2 | 16.9* | 20.5*
COc1ccc(Nc2nc(NCc3cccs3)nc3ccsc23)cc1OC | i | 4.5 | 12.4 | -1.7 | -0.1 | 2.3 | · | ·
Cc1c(OCC(=O)OC(C)(C)C)ccc2c3c(c(=O)oc12)CCC3 | i | -0.8 | 4.6 | -3.3 | -2.0 | -0.4 | · | ·
COc1ccccc1NS(=O)(=O)c1cccc(NC(=O)C(C)NC(=O)c2ccco2)c1 (stereo not drawn) | i | 1.0 | -3.8 | 5.0 | 0.1 | -0.6 | · | ·
CN(C)/C=N/c1nc2nccc(-c3cccnc3)n2n1 | · | 7.8 | 1.5 | -2.3 | 13.0* | 1.1 | 64.8* | 61.9*
COc1cccc2c(=S)c(CCC(C)=O)c(C)[nH]c12 | i | -3.1 | 16.7 | -4.4 | 21.1* | 1.1 | 22.4* | 23.5*
Cc1ccc2c([N+](=O)[O-])cccc2n1 | i | -4.4 | -3.3 | 4.7 | 0.5 | -2.8 | · | ·
C[C@H](O)[C@@H]1C(=O)N2CCc3c([nH]c4ccccc34)[C@@H]2C[C@@H]1N(C)C(=O)c1ccco1 | i | -9.0 | 12.6 | -6.5 | 50.6* | 2.7 | 55.4* | 59.9*
CC(=O)Nc1c(-c2ccc(F)cc2)nc2ncccn12 | · | 4.4 | · | -6.0 | 12.1 | · | · | ·
COc1ccc(-n2cc(CNCC3CCOCC3)c(-c3cccc(F)c3)n2)cc1 | · | -2.6 | 1.8 | 3.7 | -0.2 | -10.3 | · | ·
CCNC(=S)Nc1ccc2c(c1)c(=O)n(C)n2Cc1cccc(C(F)(F)F)c1 | · | 12.3 | -6.2 | 8.7 | 19.6* | 2.3 | -7.2 | -5.6
COc1c2ccoc2nc2c(OC)c(OC[C@@H](O)C(C)(C)O)ccc12 | · | 6.4 | -11.7 | 0.6 | 24.4* | · | 37.0* | 40.4*
C=CCSc1nnc(C)c(/C=C/Nc2ccc(Cl)cc2)n1 | i | 0.3 | 22.4 | -8.4 | -0.5 | -23.5 | · | ·
Cc1cc2n(n1)C(c1ccco1)Nc1ccccc1-2 (stereo not drawn) | i | 0.3 | 28.9 | 5.3 | 0.3 | 0.5 | · | ·
COc1cccc(CNC(=S)Nc2ccc3c(c2)c(=O)n(C)n3Cc2csc(C)n2)c1 | · | -5.2 | -8.4 | -9.0 | 15.2* | 1.0 | -1.6 | 1.6
Cc1c(C)c2ccc(OCC(=O)N(C)C)c(C)c2oc1=O | · | -3.6 | 7.9 | -4.1 | 0.3 | -18.1 | · | ·
COc1ccc(N(C(C)C(=O)N/N=C/c2ccc(OC(C)C)cc2)S(C)(=O)=O)cc1 (stereo not drawn) | i | -4.6 | -2.3 | -1.9 | -0.4 | 7.4 | · | ·

Screens deposited in PubChem BioAssay by several laboratories.
